{"source": "ChEMBL document CHEMBL4428123", "about": "“Synthesis of phenylpiperazine derivatives of 1,4-benzodioxan as selective COX-2 inhibitors and anti-inflammatory agents” (Bioorg Med Chem, 2016)", "key": {"Rattus norvegicus [1]": {"system": "Rattus norvegicus", "assay": "Anti-inflammatory activity in rat assessed as inhibition of carrageenan-induced paw edema at 10 mg/kg, po administered 30 mins before carrageenan challenge measured after 1 hr relative to control", "format": "functional", "method_in_brief": "(§1)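 Male rats were dosed orally with agents suspended in 0.5% Na CMC, 30 min before 0.1 mL of 1% (w/v) carrageenan was injected into the right hind paw. Thickness of both paws was measured 1, 3 and 5 h after injection. Activity was calculated as percent decrease in edema thickness relative to the carrageenan-induced edema. Data given as mean ± SD with non-parametric comparison, P < 0.05.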"}, "Rattus norvegicus [2]": {"system": "Rattus norvegicus", "assay": "Analgesic activity in rat assessed as pain threshold time at 10 mg/kg, po measured at 1.5 hrs post dose by hot plate method (reference value: 19.1 to 21.2 sec)", "format": "functional"}, "Rattus norvegicus [3]": {"system": "Rattus norvegicus", "assay": "Analgesic activity in rat assessed as pain threshold time at 10 mg/kg, po measured at 0.5 hr post dose by hot plate method (reference value: 19.1 to 21.2 sec)", "format": "functional"}, "Rattus norvegicus [4]": {"system": "Rattus norvegicus", "assay": "Analgesic activity in rat assessed as pain threshold time at 10 mg/kg, po measured at 1 hr post dose by hot plate method (reference value: 19.1 to 21.2 sec)", "format": "functional"}, "Rattus norvegicus [5]": {"system": "Rattus norvegicus", "assay": "Anti-inflammatory activity in rat assessed as inhibition of carrageenan-induced paw edema at 10 mg/kg, po administered 30 mins before carrageenan challenge measured after 3 hrs relative to control", "format": "functional", "method_in_brief": "as §1"}, "Rattus norvegicus [6]": {"system": "Rattus norvegicus", "assay": "Anti-inflammatory activity in rat assessed as inhibition of carrageenan-induced paw edema at 10 mg/kg, po administered 30 mins before carrageenan challenge measured after 5 hrs relative to control", "format": "functional", "method_in_brief": "as §1"}, "Rattus norvegicus [7]": {"system": "Rattus norvegicus", "assay": "Anti-inflammatory activity in rat assessed as inhibition of carrageenan-induced paw edema at 20 mg/kg, po administered 30 mins before carrageenan challenge measured after 3 hrs relative to control", "format": "functional", "method_in_brief": "as §1"}, "Rattus norvegicus [8]": {"system": "Rattus norvegicus", "assay": "Anti-inflammatory activity in rat assessed as inhibition of carrageenan-induced paw edema at 20 mg/kg, po administered 30 mins before carrageenan challenge measured after 1 hr relative to control", "format": "functional", "method_in_brief": "as §1"}, "Rattus norvegicus [9]": {"system": "Rattus norvegicus", "assay": "Anti-inflammatory activity in rat assessed as inhibition of carrageenan-induced paw edema at 5 mg/kg, po administered 30 mins before carrageenan challenge measured after 1 hr relative to control", "format": "functional", "method_in_brief": "as §1"}, "[10]": {"molecular_target": "T1, Prostaglandin G/H synthase 1 (Ovis aries, UniProt P05979)", "T1 sequence (P05979 whole entry)": "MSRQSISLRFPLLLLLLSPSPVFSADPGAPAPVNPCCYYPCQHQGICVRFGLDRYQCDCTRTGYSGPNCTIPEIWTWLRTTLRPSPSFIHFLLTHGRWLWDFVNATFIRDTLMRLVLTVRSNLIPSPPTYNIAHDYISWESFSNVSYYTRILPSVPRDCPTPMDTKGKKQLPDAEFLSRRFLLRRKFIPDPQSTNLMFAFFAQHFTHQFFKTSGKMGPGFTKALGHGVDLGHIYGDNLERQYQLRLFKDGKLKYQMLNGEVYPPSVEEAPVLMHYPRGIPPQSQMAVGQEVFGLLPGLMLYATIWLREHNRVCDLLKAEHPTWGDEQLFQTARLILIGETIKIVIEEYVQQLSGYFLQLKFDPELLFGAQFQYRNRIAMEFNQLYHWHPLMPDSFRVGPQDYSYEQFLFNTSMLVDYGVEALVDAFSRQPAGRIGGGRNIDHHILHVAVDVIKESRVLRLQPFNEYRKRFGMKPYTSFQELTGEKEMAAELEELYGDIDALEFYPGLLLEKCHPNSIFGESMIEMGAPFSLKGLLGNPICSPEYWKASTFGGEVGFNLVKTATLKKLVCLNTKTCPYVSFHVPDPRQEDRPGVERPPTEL", "assay": "Inhibition of ovine COX1 by enzyme immunoassay"}, "Rattus norvegicus [11]": {"system": "Rattus norvegicus", "assay": "Anti-inflammatory activity in po dosed rat assessed as inhibition of carrageenan-induced paw edema administered 30 mins before carrageenan challenge measured after 1 to 5 hrs", "format": "functional, organism-based", "method_in_brief": "as §1"}, "Rattus norvegicus [12]": {"system": "Rattus norvegicus", "assay": "Anti-inflammatory activity in rat assessed as inhibition of carrageenan-induced paw edema at 20 mg/kg, po administered 30 mins before carrageenan challenge measured after 5 hrs relative to control", "format": "functional", "method_in_brief": "as §1"}, "Rattus norvegicus [13]": {"system": "Rattus norvegicus", "assay": "Anti-inflammatory activity in rat assessed as inhibition of carrageenan-induced paw edema at 5 mg/kg, po administered 30 mins before carrageenan challenge measured after 3 hrs relative to control", "format": "functional", "method_in_brief": "as §1"}, "Rattus norvegicus [14]": {"system": "Rattus norvegicus", "assay": "Anti-inflammatory activity in rat assessed as inhibition of carrageenan-induced paw edema at 5 mg/kg, po administered 30 mins before carrageenan challenge measured after 5 hrs relative to control", "format": "functional", "method_in_brief": "as §1"}, "[15]": {"assay": "Ulcerogenecity in rat carrageenan-induced inflammation model assessed as stomach mucosal damage by measuring lesions at 5 to 20 mg/kg, po administered 30 mins before carrageenan challenge measured after 1 to 5 hrs by macroscopic analysis", "format": "ADME, organism-based", "conditions": "in vivo"}}, "data": [{"smiles": "COc1ccc(N2CCN(Cc3ccc4c(c3)OCCO4)CC2)cc1", "values": [{"measurement": "inhibition in vivo at 10 mg/kg", "setting": "Rattus norvegicus [1]", "value": 71, "unit": "%"}, {"measurement": "Time", "setting": "Rattus norvegicus [2]", "value": 22.3, "unit": "s"}, {"measurement": "Time", "setting": "Rattus norvegicus [3]", "value": 24.6, "unit": "s"}, {"measurement": "Time", "setting": "Rattus norvegicus [4]", "value": 23.3, "unit": "s"}, {"measurement": "inhibition in vivo at 10 mg/kg", "setting": "Rattus norvegicus [5]", "value": 88, "unit": "%"}, {"measurement": "inhibition in vivo at 10 mg/kg", "setting": "Rattus norvegicus [6]", "value": 63, "unit": "%"}]}, {"smiles": "c1ccc(C(c2ccccc2)N2CCN(Cc3ccc4c(c3)OCCO4)CC2)cc1", "values": [{"measurement": "inhibition in vivo at 10 mg/kg", "setting": "Rattus norvegicus [1]", "value": 15, "unit": "%"}, {"measurement": "inhibition in vivo at 10 mg/kg", "setting": "Rattus norvegicus [5]", "value": 27, "unit": "%"}, {"measurement": "inhibition in vivo at 10 mg/kg", "setting": "Rattus norvegicus [6]", "value": 19, "unit": "%"}]}, {"smiles": "FC(F)(F)c1cccc(N2CCN(Cc3ccc4c(c3)OCCO4)CC2)c1", "values": [{"measurement": "inhibition in vivo at 20 mg/kg", "setting": "Rattus norvegicus [7]", "value": 95, "unit": "%"}, {"measurement": "inhibition in vivo at 20 mg/kg", "setting": "Rattus norvegicus [8]", "value": 78, "unit": "%"}, {"measurement": "inhibition in vivo at 5 mg/kg", "setting": "Rattus norvegicus [9]", "value": 56, "unit": "%"}, {"measurement": "IC50", "setting": "[10]", "value": 8.35, "unit": "µM"}, {"measurement": "inhibition in vivo at 10 mg/kg", "setting": "Rattus norvegicus [1]", "value": "76 to 78", "unit": "%"}, {"measurement": "Time", "setting": "Rattus norvegicus [2]", "value": 23.1, "unit": "s"}, {"measurement": "Time", "setting": "Rattus norvegicus [3]", "value": 26.4, "unit": "s"}, {"measurement": "inhibition", "setting": "Rattus norvegicus [11]", "value": "Dose-dependent effect"}, {"measurement": "inhibition in vivo at 20 mg/kg", "setting": "Rattus norvegicus [12]", "value": 75, "unit": "%"}, {"measurement": "Time", "setting": "Rattus norvegicus [4]", "value": 24.7, "unit": "s"}, {"measurement": "inhibition in vivo at 5 mg/kg", "setting": "Rattus norvegicus [13]", "value": 73, "unit": "%"}, {"measurement": "inhibition in vivo at 10 mg/kg", "setting": "Rattus norvegicus [5]", "value": "91 to 92", "unit": "%"}, {"measurement": "inhibition in vivo at 5 mg/kg", "setting": "Rattus norvegicus [14]", "value": 50, "unit": "%"}, {"measurement": "Activity", "setting": "[15]", "value": "Non-Toxic"}, {"measurement": "inhibition in vivo at 10 mg/kg", "setting": "Rattus norvegicus [6]", "value": 68, "unit": "%"}]}, {"smiles": "c1ccc(N2CCN(Cc3ccc4c(c3)OCCO4)CC2)cc1", "values": [{"measurement": "inhibition in vivo at 10 mg/kg", "setting": "Rattus norvegicus [1]", "value": 28, "unit": "%"}, {"measurement": "inhibition in vivo at 10 mg/kg", "setting": "Rattus norvegicus [5]", "value": 35, "unit": "%"}, {"measurement": "inhibition in vivo at 10 mg/kg", "setting": "Rattus norvegicus [6]", "value": 25, "unit": "%"}]}, {"smiles": "O=[N+]([O-])c1ccc(N2CCN(Cc3ccc4c(c3)OCCO4)CC2)cc1", "values": [{"measurement": "inhibition in vivo at 10 mg/kg", "setting": "Rattus norvegicus [1]", "value": 68, "unit": "%"}, {"measurement": "Time", "setting": "Rattus norvegicus [2]", "value": 21.2, "unit": "s"}, {"measurement": "Time", "setting": "Rattus norvegicus [3]", "value": 23.4, "unit": "s"}, {"measurement": "Time", "setting": "Rattus norvegicus [4]", "value": 22.6, "unit": "s"}, {"measurement": "inhibition in vivo at 10 mg/kg", "setting": "Rattus norvegicus [5]", "value": 79, "unit": "%"}, {"measurement": "inhibition in vivo at 10 mg/kg", "setting": "Rattus norvegicus [6]", "value": 65, "unit": "%"}]}, {"smiles": "Cc1ccc(N2CCN(Cc3ccc4c(c3)OCCO4)CC2)c(C)c1", "values": [{"measurement": "inhibition in vivo at 10 mg/kg", "setting": "Rattus norvegicus [1]", "value": 16, "unit": "%"}, {"measurement": "inhibition in vivo at 10 mg/kg", "setting": "Rattus norvegicus [5]", "value": 28, "unit": "%"}, {"measurement": "inhibition in vivo at 10 mg/kg", "setting": "Rattus norvegicus [6]", "value": 11, "unit": "%"}]}, {"smiles": "Clc1cccc(N2CCN(Cc3ccc4c(c3)OCCO4)CC2)c1", "values": [{"measurement": "inhibition in vivo at 10 mg/kg", "setting": "Rattus norvegicus [1]", "value": 31, "unit": "%"}, {"measurement": "inhibition in vivo at 10 mg/kg", "setting": "Rattus norvegicus [5]", "value": 37, "unit": "%"}, {"measurement": "inhibition in vivo at 10 mg/kg", "setting": "Rattus norvegicus [6]", "value": 24, "unit": "%"}]}, {"smiles": "c1ccc(N2CCN(Cc3ccc4c(c3)OCCO4)CC2)nc1", "values": [{"measurement": "inhibition in vivo at 10 mg/kg", "setting": "Rattus norvegicus [1]", "value": 40, "unit": "%"}, {"measurement": "inhibition in vivo at 10 mg/kg", "setting": "Rattus norvegicus [5]", "value": 55, "unit": "%"}, {"measurement": "inhibition in vivo at 10 mg/kg", "setting": "Rattus norvegicus [6]", "value": 35, "unit": "%"}]}, {"smiles": "O=C(O)Cc1ccccc1Nc1c(Cl)cccc1Cl", "note": "[DICLOFENAC]", "values": [{"measurement": "inhibition in vivo at 10 mg/kg", "setting": "Rattus norvegicus [1]", "value": "41 to 42", "unit": "%"}, {"measurement": "Time", "setting": "Rattus norvegicus [2]", "value": 22.3, "unit": "s"}, {"measurement": "Time", "setting": "Rattus norvegicus [3]", "value": 24.1, "unit": "s"}, {"measurement": "Time", "setting": "Rattus norvegicus [4]", "value": 23.5, "unit": "s"}, {"measurement": "inhibition in vivo at 10 mg/kg", "setting": "Rattus norvegicus [5]", "value": "79 to 80", "unit": "%"}, {"measurement": "inhibition in vivo at 10 mg/kg", "setting": "Rattus norvegicus [6]", "value": "50 to 52", "unit": "%"}]}, {"smiles": "Fc1ccc(N2CCN(Cc3ccc4c(c3)OCCO4)CC2)cc1", "values": [{"measurement": "inhibition in vivo at 10 mg/kg", "setting": "Rattus norvegicus [1]", "value": 62, "unit": "%"}, {"measurement": "Time", "setting": "Rattus norvegicus [2]", "value": 19.9, "unit": "s"}, {"measurement": "Time", "setting": "Rattus norvegicus [3]", "value": 21.5, "unit": "s"}, {"measurement": "Time", "setting": "Rattus norvegicus [4]", "value": 20.7, "unit": "s"}, {"measurement": "inhibition in vivo at 10 mg/kg", "setting": "Rattus norvegicus [5]", "value": 82, "unit": "%"}, {"measurement": "inhibition in vivo at 10 mg/kg", "setting": "Rattus norvegicus [6]", "value": 57, "unit": "%"}]}, {"smiles": "Clc1cccc(N2CCN(Cc3ccc4c(c3)OCCO4)CC2)c1Cl", "values": [{"measurement": "inhibition in vivo at 10 mg/kg", "setting": "Rattus norvegicus [1]", "value": 18, "unit": "%"}, {"measurement": "inhibition in vivo at 10 mg/kg", "setting": "Rattus norvegicus [5]", "value": 28, "unit": "%"}, {"measurement": "inhibition in vivo at 10 mg/kg", "setting": "Rattus norvegicus [6]", "value": 13, "unit": "%"}]}, {"smiles": "COc1cccc(N2CCN(Cc3ccc4c(c3)OCCO4)CC2)c1", "values": [{"measurement": "inhibition in vivo at 10 mg/kg", "setting": "Rattus norvegicus [1]", "value": 45, "unit": "%"}, {"measurement": "inhibition in vivo at 10 mg/kg", "setting": "Rattus norvegicus [5]", "value": 62, "unit": "%"}, {"measurement": "inhibition in vivo at 10 mg/kg", "setting": "Rattus norvegicus [6]", "value": 40, "unit": "%"}]}]}
